Reference: ChEMBL document CHEMBL4052723, “A novel inhibitor of farnesyltransferase with a zinc site recognition moiety and a farnesyl group” (Bioorg Med Chem Lett, 2017)
Calls of active or inactive are those of the source. The rule behind the calls is not given here.

Experiments:
[1] = Inhibition of human protein farnesyltransferase using dansyl peptide containing CAAX as substrate in presence of farnesyl pyrophosphate after 15 mins by fluorescence assay
ASPC1 [2] = assay: Antiproliferative activity against human AsPC1 cells expressing K-Ras mutant after 2 days by trypan blue staining based assay; type: functional, cell-based
Method in brief: (§1)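 Cells (AsPC-1, K-Ras mutant; or BxPC-3) were seeded at 1.0 × 10^4 per well and grown 1 d at 37 °C. The disulfide prodrug form was then added, and cells were incubated 2 days. At 0, 1 and 2 days after addition, cells were detached and stained with 0.4% trypan blue. Unstained (living) cells were counted.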

ASPC1 [3] = assay: Antiproliferative activity against human AsPC1 cells expressing K-Ras mutant at 10 uM after 1 day in presence of DTT by trypan blue staining based assay; type: functional, cell-based
Homo sapiens [4] = species: Homo sapiens; assay: Inhibition of human protein farnesyltransferase assessed as enzyme activity in presence of Ni2+ ions (reference value: 49%); set-up: scale not given: the % may be the effect or the level left
Homo sapiens [5] = species: Homo sapiens; assay: Inhibition of human protein farnesyltransferase assessed as enzyme activity in presence of Zn2+ ions (reference value: 49%); set-up: scale not given: the % may be the effect or the level left
Homo sapiens [6] = species: Homo sapiens; assay: Inhibition of human protein farnesyltransferase assessed as enzyme activity in presence of Co2+ ions (reference value: 49%); set-up: scale not given: the % may be the effect or the level left
Homo sapiens [7] = species: Homo sapiens; assay: Inhibition of human protein farnesyltransferase assessed as enzyme activity in presence of Cu2+ ions (reference value: 49%); set-up: scale not given: the % may be the effect or the level left
Homo sapiens [8] = species: Homo sapiens; assay: Inhibition of human protein farnesyltransferase assessed as enzyme activity in presence of Fe2+ ions (reference value: 49%); set-up: scale not given: the % may be the effect or the level left
Homo sapiens [9] = species: Homo sapiens; assay: Inhibition of human protein farnesyltransferase assessed as enzyme activity in presence of Ca2+ ions (reference value: 49%); set-up: scale not given: the % may be the effect or the level left
ASPC1 [10] = assay: Antiproliferative activity against human AsPC1 cells expressing K-Ras mutant at 0.5 to 10 uM after 2 days by trypan blue staining based assay; type: functional, cell-based; method in brief: as §1
BXPC-3 = assay: Antiproliferative activity against human BxPC3 cells at 0.5 to 10 uM after 2 days by trypan blue staining based assay; type: functional, cell-based; method in brief: as §1

| Structure (SMILES) | IC50 [1] [nM] | Activity (ASPC1 [2]) | Activity (ASPC1 [3]) | Activity (Homo sapiens [4]) [%] | Activity (Homo sapiens [5]) [%] | Activity (Homo sapiens [6]) [%] | Activity (Homo sapiens [7]) [%] | Activity (Homo sapiens [8]) [%] | Activity (Homo sapiens [9]) [%] | Activity (ASPC1 [10]) | Activity (BXPC-3) |
| --- | --- | --- | --- | --- | --- | --- | --- | --- | --- | --- | --- |
| CCCCCCCCCCCCOC(=O)Nc1cc(CNCCS)nc(CNCCS)c1 | 2000 | Dose-dependent effect | Active | – | – | – | – | – | – | – | – |
| SCCNCc1cc(-c2cccc3ccccc23)cc(CNCCS)n1 | – | – | – | 67 | 100 | 66 | 47 | 38 | 48 | – | – |
| CC(C)=CCC/C(C)=C/CC/C(C)=C/COC(=O)Nc1cc(CNCCS)nc(CNCCS)c1 | 900 | – | Active | – | – | – | – | – | – | Active | Active |
